This is an account of results in ChEMBL document CHEMBL1268852, “Quercetin prevents unloading-derived disused muscle atrophy by attenuating the induction of ubiquitin ligases in tail-suspension mice” (J Nat Prod, 2010).

Active and inactive are the calls of the source. No cut-off for these calls is given here.

Common to all, as to type: functional, organism-based
For test [1], the system named is Mus musculus. The experiment in a line: Reduction of gastrocnemius muscle weight loss in C57BL/6 mouse tail suspension model at 2.5 pmol administered in gastrocnemius muscle qd for 10 days relative to whole body weight.
The test system of test [2] is Mus musculus. The experiment in a line: […] of lipid peroxidation in gastrocnemius muscle of C57BL/6 mouse tail suspension model assessed as decrease of thiobarbituric acid-reactive substance level at 2.5 pmol administered in gastrocnemius muscle qd for 10 days by RT-PCR analysis. Summed up:
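Male C57BL/6 mice, 7 weeks old. Compound in 0.9% saline with 0.1% propylene glycol, 2.5 pmol/leg (50 µL) injected into one gastrocnemius and vehicle into the other, given every 24 h. Tail suspension began 24 h after the first dose and lasted 10 days; ground mice served as controls. Muscle taken 6 h after the day-10 dose. TBARS measured by fluorescence ([…]) against a tetraethoxypropane standard; n=4, two-way ANOVA.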

Test [3] has as its system Mus musculus. The experiment in a line: Reduction of atrogin-1 mRNA expression in gastrocnemius muscle of C57BL/6 mouse tail suspension model at 2.5 pmol administered in gastrocnemius muscle qd for 10 days by RT-PCR analysis. Summed up: (§1)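 Male C57BL/6 mice, 7 weeks old, injected intramuscularly in one gastrocnemius with 2.5 pmol/leg in saline/0.1% propylene glycol every 24 h; vehicle went into the contralateral leg. Tail suspension lasted 10 days and ground mice served as controls. Gastrocnemius taken 6 h after the last dose. mRNA measured by real-time PCR and given as % of the vehicle-ground level; mean ± SE, n=4.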

The subject of test [4] is Mus musculus. The experiment in a line: Reduction of MuRF-1 mRNA expression in gastrocnemius muscle of C57BL/6 mouse tail suspension model at 2.5 pmol administered in gastrocnemius muscle qd for 10 days by RT-PCR analysis. The gist of the method:
as §1

Turning to `CC(=O)N[C@@H](CS)C(=O)O`, the result in test [1] and in test [2] was Active.

Take `O=c1cc(-c2ccccc2)oc2ccccc12`: the result in test [3], in test [4] and in test [2] was inactive.

Consider `O=c1c(O)c(-c2ccc(O)c(O)c2)oc2cc(O)cc(O)c12`, for which the outcome in test [1], in test [3], in test [4] and in test [2] was Active.
